# Measured values taken from ChEMBL document CHEMBL3425404, “Structure-activity relationship in a purine-scaffold compound series with selectivity for the endoplasmic reticulum Hsp90 paralog Grp94” (J Med Chem, 2015).
# Active and inactive are the calls of the source. No cut-off for these calls is given here.
# Key:
# Endoplasmin = Endoplasmin (Canis lupus familiaris, UniProt P41148); test: Displacement of Cy3B-GM from recombinant Grp94 (unknown origin) after 24 hrs by fluorescence polarization assay
# Endoplasmin, sequence (P41148 whole entry): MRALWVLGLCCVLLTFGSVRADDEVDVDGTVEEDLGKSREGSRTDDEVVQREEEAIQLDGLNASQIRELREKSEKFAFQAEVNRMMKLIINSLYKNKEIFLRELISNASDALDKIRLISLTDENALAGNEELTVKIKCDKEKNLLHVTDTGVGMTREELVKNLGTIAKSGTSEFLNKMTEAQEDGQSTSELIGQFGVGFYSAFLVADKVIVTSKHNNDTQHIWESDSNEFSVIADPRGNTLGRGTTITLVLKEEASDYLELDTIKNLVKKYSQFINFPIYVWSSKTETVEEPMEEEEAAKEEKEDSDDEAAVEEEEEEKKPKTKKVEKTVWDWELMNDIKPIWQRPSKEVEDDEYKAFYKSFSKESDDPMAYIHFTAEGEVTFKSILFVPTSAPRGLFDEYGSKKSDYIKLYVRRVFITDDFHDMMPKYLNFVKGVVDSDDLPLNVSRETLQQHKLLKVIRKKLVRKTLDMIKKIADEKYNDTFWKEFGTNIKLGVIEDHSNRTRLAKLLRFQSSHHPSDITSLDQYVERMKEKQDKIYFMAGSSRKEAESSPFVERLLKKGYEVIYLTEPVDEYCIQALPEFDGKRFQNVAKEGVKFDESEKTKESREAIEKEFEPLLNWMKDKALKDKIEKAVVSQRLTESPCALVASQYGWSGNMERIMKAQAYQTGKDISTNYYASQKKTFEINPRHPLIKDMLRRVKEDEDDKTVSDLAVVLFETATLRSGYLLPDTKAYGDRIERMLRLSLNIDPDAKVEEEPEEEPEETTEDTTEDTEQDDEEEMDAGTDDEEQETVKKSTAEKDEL
# [1] = target: Heat shock protein HSP 90-alpha (Homo sapiens, UniProt P07900); test: Displacement of Cy3B-GM from recombinant Hsp90alpha (unknown origin) after 24 hrs by fluorescence polarization assay
# [2] = target: T1, Heat shock protein 75 kDa, mitochondrial (Homo sapiens, UniProt Q12931); test: Displacement of PU-FITC3 from recombinant TRAP-1 (unknown origin) after 24 hrs by fluorescence polarization assay
# T1 sequence (Q12931 whole entry): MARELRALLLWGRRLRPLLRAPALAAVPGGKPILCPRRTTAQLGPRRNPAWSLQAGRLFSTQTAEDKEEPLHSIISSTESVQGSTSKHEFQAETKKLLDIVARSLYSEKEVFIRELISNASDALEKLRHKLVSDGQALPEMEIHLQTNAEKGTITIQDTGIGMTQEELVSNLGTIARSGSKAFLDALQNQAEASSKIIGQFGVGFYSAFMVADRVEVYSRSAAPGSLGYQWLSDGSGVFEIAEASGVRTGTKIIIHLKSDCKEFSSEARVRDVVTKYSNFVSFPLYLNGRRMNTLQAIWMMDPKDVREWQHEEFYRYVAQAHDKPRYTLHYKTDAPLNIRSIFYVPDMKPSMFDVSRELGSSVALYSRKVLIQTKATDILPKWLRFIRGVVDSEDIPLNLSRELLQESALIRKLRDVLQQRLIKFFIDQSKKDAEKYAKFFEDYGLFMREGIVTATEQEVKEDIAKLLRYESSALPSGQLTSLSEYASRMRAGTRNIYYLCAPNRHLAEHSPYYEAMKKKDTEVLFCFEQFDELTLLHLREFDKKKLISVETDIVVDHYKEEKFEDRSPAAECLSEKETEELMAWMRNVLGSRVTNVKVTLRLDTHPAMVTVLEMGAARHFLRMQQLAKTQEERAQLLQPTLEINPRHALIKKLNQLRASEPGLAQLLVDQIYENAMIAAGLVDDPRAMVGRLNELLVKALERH
# [3] = target: Heat shock protein HSP 90-beta (Homo sapiens, UniProt P08238)
# Heat shock protein HSP 90-beta, sequence (P08238 whole entry): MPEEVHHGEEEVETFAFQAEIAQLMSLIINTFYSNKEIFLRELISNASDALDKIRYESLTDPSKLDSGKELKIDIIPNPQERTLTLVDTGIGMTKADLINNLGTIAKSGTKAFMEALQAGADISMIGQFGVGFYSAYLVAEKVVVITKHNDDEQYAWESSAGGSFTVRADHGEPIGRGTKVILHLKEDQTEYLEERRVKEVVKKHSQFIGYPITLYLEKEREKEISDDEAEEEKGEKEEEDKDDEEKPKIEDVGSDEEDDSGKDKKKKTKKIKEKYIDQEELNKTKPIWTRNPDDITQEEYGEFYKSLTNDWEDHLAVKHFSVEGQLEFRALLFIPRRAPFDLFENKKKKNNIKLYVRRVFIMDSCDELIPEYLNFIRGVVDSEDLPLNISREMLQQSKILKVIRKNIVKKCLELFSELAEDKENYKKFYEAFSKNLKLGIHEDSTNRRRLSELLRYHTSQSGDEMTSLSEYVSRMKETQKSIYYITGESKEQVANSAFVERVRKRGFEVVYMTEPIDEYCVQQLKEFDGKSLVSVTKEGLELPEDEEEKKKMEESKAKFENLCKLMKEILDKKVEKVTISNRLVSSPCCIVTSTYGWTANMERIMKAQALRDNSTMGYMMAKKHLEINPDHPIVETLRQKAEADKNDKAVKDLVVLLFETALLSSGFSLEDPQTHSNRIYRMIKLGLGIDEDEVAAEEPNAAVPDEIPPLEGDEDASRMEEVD
# [4] = target: Heat shock protein HSP90 (Homo sapiens) (UniProt P07900+P08238); test: Inhibition of HSP90 in human SKBR3 cells assessed as induction of HSP70 activity at 100 uM after 24 hrs by Western blot analysis; type: cell-based; conditions: SK-BR-3
# Procedure, shortened: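 SKBr3 cells (McCoy's 5A, 10% FBS, 1% Pen/Strep, 37 °C, CO2) treated 24 h with DMSO vehicle or compound. Cells lysed in RIPA with protease inhibitors; protein measured by BCA. Lysate (5−50 μg) run on SDS−PAGE, blotted to nitrocellulose, probed for Hsp70 (1:2500) and β-actin. HRP secondary, ECL detection, densitometry; triplicate experiments.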
# [5] = Cytotoxicity against human SKBR3 cells assessed as cell viability at 100 uM after 72 hrs by CellTiter-Glo assay; type: cell-based; conditions: sk-br-3, 72 h
# Procedure, shortened: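 SKBr3 cells were grown in McCoy's 5A with 10% FBS and Pen/Strep at 37 °C. They were exposed 72 h to vehicle or compound in quadruplicate wells. Viability was read by CellTiter-Glo luminescence (ATP content), with mean ± error, n = 4.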
# [6] = target: Rho-associated protein kinase 2 (Homo sapiens) (UniProt O75116); test: Inhibition of human ROCK2 at 10 uM after 1 hr by qPCR analysis relative to control
# Rho-associated protein kinase 2 (Homo sapiens), sequence (O75116 whole entry, looked up): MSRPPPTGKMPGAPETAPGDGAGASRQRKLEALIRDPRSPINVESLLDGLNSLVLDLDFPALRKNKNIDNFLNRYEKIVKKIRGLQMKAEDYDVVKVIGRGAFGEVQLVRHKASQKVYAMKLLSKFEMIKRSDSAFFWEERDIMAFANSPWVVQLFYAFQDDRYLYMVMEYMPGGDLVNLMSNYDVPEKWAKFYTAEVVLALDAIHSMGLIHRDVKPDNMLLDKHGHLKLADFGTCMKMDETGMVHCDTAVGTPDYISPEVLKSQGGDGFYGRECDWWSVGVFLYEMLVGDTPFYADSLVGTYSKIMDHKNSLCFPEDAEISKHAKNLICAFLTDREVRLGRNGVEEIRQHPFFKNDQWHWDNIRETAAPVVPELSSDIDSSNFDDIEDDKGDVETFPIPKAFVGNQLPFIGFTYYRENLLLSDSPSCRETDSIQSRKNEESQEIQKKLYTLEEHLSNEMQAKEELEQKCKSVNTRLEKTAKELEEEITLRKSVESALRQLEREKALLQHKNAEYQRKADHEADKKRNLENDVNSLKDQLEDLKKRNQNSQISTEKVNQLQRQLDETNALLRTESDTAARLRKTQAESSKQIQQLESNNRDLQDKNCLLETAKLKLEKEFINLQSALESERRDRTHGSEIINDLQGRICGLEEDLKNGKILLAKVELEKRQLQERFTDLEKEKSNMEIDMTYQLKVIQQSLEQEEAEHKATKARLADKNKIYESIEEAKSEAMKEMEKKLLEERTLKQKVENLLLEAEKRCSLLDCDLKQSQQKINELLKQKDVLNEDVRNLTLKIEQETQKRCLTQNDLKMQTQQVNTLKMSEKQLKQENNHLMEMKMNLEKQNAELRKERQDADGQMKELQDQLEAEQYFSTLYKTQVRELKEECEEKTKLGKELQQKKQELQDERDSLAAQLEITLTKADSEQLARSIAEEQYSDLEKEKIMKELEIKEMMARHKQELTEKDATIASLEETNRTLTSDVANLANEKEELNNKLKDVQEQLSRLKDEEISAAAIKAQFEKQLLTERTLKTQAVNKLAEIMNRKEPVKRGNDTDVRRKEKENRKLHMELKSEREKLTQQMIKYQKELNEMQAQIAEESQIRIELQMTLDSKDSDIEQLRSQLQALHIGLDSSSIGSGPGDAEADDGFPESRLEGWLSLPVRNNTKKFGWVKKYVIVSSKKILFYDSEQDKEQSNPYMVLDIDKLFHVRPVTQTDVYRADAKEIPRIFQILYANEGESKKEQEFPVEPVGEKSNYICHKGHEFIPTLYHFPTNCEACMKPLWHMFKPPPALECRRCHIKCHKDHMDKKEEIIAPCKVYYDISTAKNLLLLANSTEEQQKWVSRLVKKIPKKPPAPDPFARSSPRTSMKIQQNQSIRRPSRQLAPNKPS
# Procedure, shortened: (§1)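 Compound tested at 10 μM in a scanEDGE 97 active-site competition binding panel. Incubation was 1 h at room temperature, then washing and elution with non-biotinylated ligand. Bead-bound kinase was quantified by qPCR; values are % inhibition.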
# [7] = target: MAP kinase-interacting serine/threonine-protein kinase 2 (Homo sapiens) (UniProt Q9HBH9); test: Inhibition of human MKNK2 at 10 uM after 1 hr by qPCR analysis relative to control; procedure, shortened: as §1
# MAP kinase-interacting serine/threonine-protein kinase 2 (Homo sapiens), sequence (Q9HBH9 whole entry, looked up): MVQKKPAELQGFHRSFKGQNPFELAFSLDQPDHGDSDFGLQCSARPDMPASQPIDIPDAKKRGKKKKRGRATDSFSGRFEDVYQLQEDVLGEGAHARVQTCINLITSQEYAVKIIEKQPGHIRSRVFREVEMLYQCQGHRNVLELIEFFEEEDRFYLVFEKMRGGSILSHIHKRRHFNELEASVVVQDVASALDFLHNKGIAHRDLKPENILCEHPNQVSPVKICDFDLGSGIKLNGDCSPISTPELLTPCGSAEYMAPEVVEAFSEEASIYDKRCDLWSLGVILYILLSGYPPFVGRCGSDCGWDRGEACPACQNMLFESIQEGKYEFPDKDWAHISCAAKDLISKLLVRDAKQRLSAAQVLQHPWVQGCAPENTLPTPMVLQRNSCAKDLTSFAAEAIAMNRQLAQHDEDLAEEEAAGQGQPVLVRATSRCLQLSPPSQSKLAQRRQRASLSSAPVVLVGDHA
# Homo sapiens = species: Homo sapiens; test: Selectivity ratio of IC50 for recombinant Grp94 (unknown origin) to IC50 for recombinant Hsp90alpha (unknown origin)
SMILES,IC50 (Endoplasmin),IC50 [1],other results
C#CCCCn1c(Cc2ccc(Cl)cc2Cl)nc2c(N)ncnc21,0.7 µM,> 100 µM,–
C#CCCCn1c(Sc2cc(Br)cc(Br)c2)nc2c(N)ncnc21,0.29 µM,> 50 µM,–
C#CCC(C)n1c(Sc2ccc(Cl)cc2Cl)nc2c(N)ncnc21 (stereo not drawn),5 µM,> 50 µM,–
C#CCCCCn1c(Sc2cc(Cl)cc(Cl)c2)nc2c(N)ncnc21,0.665 µM,> 50 µM,–
Nc1ncnc2c1nc(Sc1cc(Cl)cc(Cl)c1)n2CCCC(F)(F)F,0.502 µM,–,–
COC(=O)c1c(O)cc(O)c(Cl)c1CCc1nccn1Cc1ccccc1,–,–,inhibition [4]: Active; Activity [5]: Toxic
Nc1ncnc2c1nc(Sc1cc(Cl)cc(Cl)c1)n2Cc1ccccc1,> 5 µM,> 50 µM,–
C#CCC(C)n1c(Sc2cc(Cl)cc(Cl)c2)nc2c(N)ncnc21 (stereo not drawn),5.8 µM,> 50 µM,–
C#CCCCn1c(Sc2ccccc2OC)nc2c(N)ncnc21,6.2 µM,> 100 µM,IC50 [3]: > 100 µM
C#CCCCn1c(S(=O)(=O)c2ccc(Cl)cc2Cl)nc2c(N)ncnc21,4.7 µM,–,–
C#CCCCn1c(Sc2ccccc2CO)nc2c(N)ncnc21,29.4 µM,–,–
Nc1ncnc2c1nc(Sc1cc(Cl)cc(Cl)c1)n2CCCCC(F)(F)F,2.74 µM,–,–
C#CCCCn1c(Sc2ccc(Br)cc2Cl)nc2c(N)ncnc21,0.39 µM,> 50 µM,–
C#CCCCn1c(Sc2cc(Cl)ccc2Cl)nc2c(N)ncnc21,0.53 µM,–,–
C#CCCCn1c(Sc2cc(C)cc(C)c2)nc2c(N)ncnc21,11.5 µM,–,–
C#CCCCn1c(Sc2cc(Cl)nc(Cl)c2)nc2c(N)ncnc21,1.9 µM,8.3 µM,IC50 [2]: 9.6 µM
C#CCCCn1c([S+]([O-])c2ccc(Cl)cc2Cl)nc2c(N)ncnc21 (stereo not drawn),5.4 µM,24.9 µM,–
CC(C)NCCCn1c(Sc2cc3c(cc2N(C)C)OCO3)nc2c(N)ncnc21,0.265 µM,0.1 µM,–
C#CCCCn1c(Sc2cc(Cl)cc(Br)c2)nc2c(N)ncnc21,0.24 µM,> 100 µM,IC50 [3]: > 100 µM
CC(C)NCCCn1c(Sc2cc3c(cc2I)OCO3)nc2c(N)nccc21,0.101 µM,0.028 µM,Ratio IC50 (Homo sapiens): 4
C#CCCCn1c(Sc2ccccc2OC(F)(F)F)nc2c(N)ncnc21,1.4 µM,–,–
C#CCCCn1c(C(=O)c2ccc(Cl)cc2Cl)nc2c(N)ncnc21,0.34 µM,> 100 µM,IC50 [2]: 4.98 µM
CCCC(C)n1c(Sc2ccc(Cl)cc2Cl)nc2c(N)ncnc21 (stereo not drawn),2.48 µM,> 100 µM,IC50 [2]: > 50 µM

# Further lines, with some results ahead:
IC50 (Endoplasmin),IC50 [1],SMILES,other results
1.13 µM,–,C#CCCCn1c(Sc2ccc(OC)cc2)nc2c(N)ncnc21,–
3.44 µM,> 50 µM,CC(C)NCCCn1c(Sc2ccc(Cl)cc2Cl)nc2c(N)nccc21,IC50 [2]: 14.1 µM
> 2.5 µM,> 50 µM,Nc1ncnc2c1nc(Sc1cc(Cl)cc(Cl)c1)n2CCc1ccccc1,–
0.35 µM,–,C#CCCCn1c(Sc2ccccc2Cl)nc2c(N)ncnc21,–
0.5 µM,> 100 µM,C#CCCCn1c(Sc2cc(C(F)(F)F)ccc2Cl)nc2c(N)ncnc21,IC50 [3]: > 100 µM
1.08 µM,–,CC(C)NCCCn1c(Sc2cc(Cl)cc(Cl)c2)nc2c(N)nccc21,IC50 [2]: 7.2 µM
0.5 µM,> 100 µM,C#CCCCn1c(Oc2ccc(Cl)cc2Cl)nc2c(N)ncnc21,–
0.12 µM,–,C#CCCCn1c(Sc2ccc(Cl)cc2Cl)nc2c(N)ncnc21,inhibition [6]: 32%; inhibition [7]: 34%
> 25 µM,–,Cc1ccc(Sc2nc3c(N)ncn(CCCNC(C)C)c-3n2)c(C)c1,–
–,> 50 µM,CCCCn1c(Sc2cc(Cl)cc(Cl)c2)nc2c(N)ncnc21,–
34.5 µM,> 50 µM,C#CCCCn1c(Sc2ccc(OC)cc2OC)nc2c(N)ncnc21,IC50 [3]: > 50 µM
0.17 µM,–,C#CCCCn1c(Sc2cc(Cl)c(Cl)cc2Cl)nc2c(N)ncnc21,–
0.43 µM,16 µM,C#CCCCn1c(Sc2ccc(Cl)c(Cl)c2Cl)nc2c(N)ncnc21,IC50 [2]: 3.6 µM; IC50 [3]: 39.5 µM
0.287 µM,> 50 µM,C#CCCn1c(Sc2cc(Cl)cc(Cl)c2)nc2c(N)ncnc21,–
1.65 µM,> 50 µM,Nc1ncnc2c1nc(Sc1cc(Cl)cc(Cl)c1)n2CCCCCC(F)(F)F,–
14.3 µM,> 50 µM,CCCC(C)n1c(Sc2cc(Cl)cc(Cl)c2)nc2c(N)ncnc21 (stereo not drawn),–
0.56 µM,–,Nc1ncnc2c1nc(Sc1cc(Cl)cc(Cl)c1)n2CCC(F)(F)F,–
0.92 µM,> 50 µM,C#CCC(CC)n1c(Sc2ccc(Cl)cc2Cl)nc2c(N)ncnc21 (stereo not drawn),IC50 [2]: > 50 µM
1.5 µM,–,C#CCCCn1c(Sc2ccc(Cl)cc2)nc2c(N)ncnc21,–
> 5 µM,> 100 µM,C#CCC(CC)n1c(Sc2cc(Cl)cc(Cl)c2)nc2c(N)ncnc21 (stereo not drawn),–
2.1 µM,> 500 µM,C#CCCCn1c(Sc2c(C)cc(C)cc2C)nc2c(N)ncnc21,IC50 [3]: > 500 µM
5.1 µM,–,CC#CCn1c(Sc2cc(Cl)cc(Cl)c2)nc2c(N)ncnc21,–
0.39 µM,> 50 µM,C#CCCn1c(Sc2ccc(Cl)cc2Cl)nc2c(N)ncnc21,IC50 [2]: 7.23 µM
0.26 µM,> 500 µM,C#CCCCn1c(Sc2cc(Cl)cc(Cl)c2)nc2c(N)ncnc21,IC50 [2]: 83.6 µM; IC50 [3]: > 500 µM
0.695 µM,1.96 µM,C#CCCCn1c(Sc2ccc(Cl)c(Cl)c2)nc2c(N)ncnc21,–
